High-throughput results as filed in PubChem.
Many of the other results were omitted from the sample, so hits are more common in it than they were.
CHOP inh = inhibitors of CHOP induction in ER stress response; 220,000 tested, 3.8% active; inhibition, % at 10 µM; CHO-K1 CHOP-promoter luciferase, tunicamycin-induced, 15-18 h;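 active means compounds that reduced the stress-induced luciferase reporter signal by more than about 70% of percent inhibition, limit read from the data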;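 further: 0% = tunicamycin plus vehicle and 100% = wells without tunicamycin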
CHOP UPR activ = apoptotic UPR (CHOP) activation | CHO-CHOP luciferase reporter, luminescence; percent of tunicamycin response over DMSO baseline | activation, % at 10 µM | 330,000 tested, 0.34% active;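 active means at 10 µM dose, activation of 40% or more, normalized to positive control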;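 further: 100% = tunicamycin at 10 µg/mL and 0% = DMSO alone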
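System: CHO-CHOP luciferase reporter cell line; amount: 500 cells/well; buffer or medium: F12 medium containing 10% fetal bovine serum; incubation: 6 h compound exposure at 37 °C after overnight seeding; measured by: luciferase luminescence after 10 min with Steady-Glo reagent; evaluation: % reporter activation, DMSO baseline versus tunicamycin full activation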
UPR XBP1 act = activators of adaptive arm of unfolded protein response (XBP1); CHO-XBP1 luciferase reporter, IRE1-XBP1 UPR activation, luminescence; percent of tunicamycin response, DMSO as zero; activation, % at 20 µM; 330,000 tested, 0.33% active; AID 463104;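 active means versus positive control, 20 µM dose yields 30% or more activation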;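 further: 100% = tunicamycin at 10 µg/mL and 0% = DMSO only wells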
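assay system = CHO-XBP1 luciferase reporter cells | amount = 1000 cells/well | buffer or medium = F12 plus 10% FBS | compound dosing = single point, 20 µM final compound, 1% DMSO | incubation = 16-18 h cell attachment at 37 °C, then 6 h compound exposure | detection = Steady-Glo luminescence read | controls = tunicamycin 10 µg/mL and vehicle-only wells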
A1 inh = inhibitors of the anti-apoptotic protein A1, read as caspase activation; MEF A1-2A-BIM cells, Caspase-Glo 3/7 luminescence, 3 h; percent of clofoctol response, vehicle zero; caspase activation, % (test concentration not listed); 330,000 tested, 0.066% active; AID 2462;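 active means over half of replicate activation scores above 10%, or exactly half above 10 with the replicate mean above 10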
The depositor's hits bear a star; . = not tested or not shown; ! = not confirmed by another sample.

SMILES	CHOP inh	CHOP UPR activ	UPR XBP1 act	A1 inh
CCC1(c2ccccc2)NC(=O)N(CC(=O)Nc2cc(S(=O)(=O)N3CCCCC3)ccc2OC(C)C)C1=O (stereo not given)	.	-0.4	-2.5	-0.1
CCOc1ccc(NC(=O)C2CCCN(S(=O)(=O)c3cccc4nsnc34)C2)cc1 (stereo not given)	73.7*	-1.3	-4.2	0.0
COc1ccc(-n2c(=S)[nH]c3cc(C(=O)Nc4ccccc4OC)ccc3c2=O)cc1	-8.2	4.6	31.7*	0.2
CC(C)(C)C(=O)n1nc(-c2ccccc2)oc1=O	70.0*	1.4	-0.4	0.2
COC(=O)c1ccc(NC(=S)N2CCN(Cc3ccccc3Cl)CC2)cc1	35.3	1.2	0.5	0.3
Clc1ccc(-c2nc3ccccc3n2OCc2ccccc2)cc1	80.5*	-0.3	1.1	0.0
CC(=O)c1cccc(S(=O)(=O)N2CCC(C(=O)Nc3cccc(C(=O)NC4CC4)c3)CC2)c1	.	2.9	0.9	0.7
CCOc1ccc(N2CC(C(=O)Nc3ccccc3N3CCCC3)CC2=O)cc1 (stereo not given)	.	1.6	-2.1	-0.2
CN1CCN(CCP(=O)(c2ccccc2)c2ccccc2)CC1	72.6*	-2.8	-3.2	0.4
CCOc1cccc(NCc2cc3c(C(C)(C)C)nn(-c4ccccc4)c3[nH]c2=O)c1	60.0	1.3	-2.8	0.6
Cc1cnc(NC(=O)c2ccc(-c3ccc([N+](=O)[O-])cc3)o2)s1	.	0.5	1.5	0.1
COc1ccc(C(=O)Oc2cccc(Nc3ncnc4ccccc34)c2)cc1OC	67.8	3.9	1.8	-0.4
COc1ccc(N2CCN(C(=O)c3cc4c(s3)-c3ccccc3OC4)CC2)cc1	.	1.4	-1.5	0.0
CCOc1ccc(NC(=O)CNc2ccc(C)cc2Cl)cc1	90.8*	3.0	0.3	0.1
COC(=O)[C@@]12CCCCN1[C@H](c1ccc(-c3ccccc3)c(OC)c1)[C@H]1C(=O)N(C)C(=O)[C@H]12	.	-2.6	2.5	0.5
COC(=O)CSc1c(-c2ccccc2)c2cc(Cl)ccc2[nH]c1=O	79.9*	-2.5	1.9	-0.1
CC1=NN(c2nc(-c3ccc(C)cc3)cs2)C(=O)C1N=Nc1ccc(C(N)=O)cc1 (stereo not given)	106.7*	.	.	1.0
COc1ccc(Cc2noc(-c3ccc(C)cc3)n2)cc1	87.5*	5.6	3.5	-4.4
CN(Cc1ccc(-n2cccn2)cc1)C(=O)c1cnn2c1NC(c1ccco1)CC2C(F)(F)F (stereo not given)	76.4*	.	.	.
CC(C)c1ccc(OCc2nc(-c3ccccn3)no2)c(Br)c1	70.6*	0.5	-1.8	-6.4
CCOC(=O)c1c(-c2ccc(OC)cc2)csc1NC(=O)CCN1CCOCC1	-5.0	-1.4	1.0	0.8
CCc1ccc(NC(=O)Cn2c(=O)n(CCCC(=O)NCc3ccco3)c(=O)c3ccccc32)cc1	76.2*	1.4	-1.6	0.0
CCOC(=O)c1ccccc1NC(=O)c1n[nH]c(=O)c2ccccc12	93.2*	-1.0	2.5	0.6
CCCCCOc1ccc(Cl)cc1CN1CCOCC1	67.7	4.7	-3.0	0.5
CCc1ccccc1NC(=O)CN1CCN(CC(=O)Nc2cc(C)ccc2OC)CC1	.	-0.9	-5.3	1.6
SMILES	CHOP inh	CHOP UPR activ	UPR XBP1 act	A1 inh
CS(=O)(=O)N(CC(=O)O)c1cc(C(F)(F)F)ccc1Cl	.	1.7	1.1	-0.9
COc1cc2nc(NC(=O)c3ccc(Cl)cc3)[nH]c(=O)c2cc1OC	72.5*	-0.3	-2.5	0.5
NC(=O)OCC(COC(N)=O)c1ccccc1	97.0*!	0.7	-6.8	-0.6
COc1ccc(C2N(c3ccc(C)cc3)CCN2c2ccc(C)cc2)cc1O	95.5*	-0.9	-0.9	0.0
CCOc1cc(/C=C2\C(=O)ON=C2c2ccccc2)ccc1OC	.	0.7	-4.5	0.5
COC(=O)N/N=C\c1cc2c(cc1Br)OCO2	26.2	0.8	-1.9	1.1
COc1ccc(C)cc1NC(=O)c1cc(S(=O)(=O)N2CCOCC2)cn1C	.	2.0	0.3	0.1
Cc1ccc2[nH]c(=O)c3cc(C(=O)N(CCCOC(C)C)Cc4ccco4)sc3c2c1	35.5	0.2	3.2	-1.4
COc1ccc(CCC(=O)NC(C)C2CCCO2)cc1 (stereo not given)	.	-1.7	-1.0	0.6
